Key:
[1] = system: NCI-60 human tumor cell line panel (Homo sapiens); experiment: Cytostatic effect in NCI-60 human tumor cell lines.; parameters: unit not given here
Colon cell = experiment: Inhibitory activity against Colon cell line; assay type: functional, cell-based; conditions: for IC50: Homo sapiens, Colon cell
3Y1 cell line = experiment: Cytotoxicity in 3Y1 cells.; assay type: functional, Rattus norvegicus; parameters: unit not given here
Outline: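 Rat normal fibroblast 3Y1 cells grown in Dulbecco's modified MEM with 10% fetal calf serum, 5% CO2, humidified. Exponentially growing cells exposed to compounds for 24 h. Relative cell number = cell number at 24 h per initial cell number at 0 h × 100; DNA content distribution read by laser scanning cytometry.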

[2] = system: Panel leukemia (Carcinoma cell lines); experiment: Inhibitory activity against leukemia cell line; assay type: functional, cell-based; conditions: for IC50: Homo sapiens, Panel leukemia (Carcinoma cell lines)
Prostate cell = experiment: Inhibitory activity against prostate cell line; assay type: functional, cell-based; conditions: for IC50: Homo sapiens, Prostate cell
Renal cell = experiment: Inhibitory activity against renal cell line; assay type: functional, cell-based; conditions: for IC50: Homo sapiens, Renal cell
[3] = system: non-small-cell lung cancer cell lines (Homo sapiens); experiment: Inhibitory activity against non-small-cell lung cancer cell lines; conditions: for IC50: Homo sapiens
Melanoma cell = experiment: Inhibitory activity against melanoma cell line; assay type: functional, cell-based; conditions: for IC50: Homo sapiens, Melanoma cell
Breast carcinoma cell = experiment: Inhibitory activity against breast cell line; assay type: functional, cell-based; conditions: for IC50: Homo sapiens, Breast carcinoma cell
[4] = system: NCI-60 human tumor cell line panel (Homo sapiens); experiment: Mean concentration causing inhibition of cell growth in the NCI-60 human tumor cell line panel.
CNS cell = experiment: Inhibitory activity against CNS cell line; assay type: functional, cell-based; conditions: for IC50: Homo sapiens, CNS cell
Ovarian carcinoma cell = experiment: Inhibitory activity against ovarian cell line; assay type: functional, cell-based; conditions: for IC50: Homo sapiens, Ovarian carcinoma cell

Compound | TGI [1] | IC50 (Colon cell) [µM] | LC50 (3Y1 cell line) | IC50 [2] [µM] | IC50 (Prostate cell) [µM] | IC50 (Renal cell) [µM] | IC50 [3] [µM] | IC50 (Melanoma cell) [µM] | IC50 (Breast carcinoma cell) [µM] | GI50 ([4]; Homo sapiens, NCI-60 panel) [µM] | IC50 (CNS cell) [µM] | IC50 (Ovarian carcinoma cell) [µM] | further results
COc1cc([C@H]2c3[nH]c4ccccc4c3C[C@H]3C(=O)NCC(=O)N23)cc(OC)c1O (relative stereo) | >-4 | > 100 | >-4 | > 100 | > 100 | > 100 | > 100 | > 100 | > 100 | > 100 | > 100 | > 100 | –
O=C1[C@@H]2CCCN2C(=O)[C@H](Cc2c[nH]c3ccccc23)N1C/C=C/c1ccccc1 | -4.07 | 35.5 | -4.01 | 22.9 | 39.8 | 35.5 | 32.4 | 43.7 | 27.5 | 31.6 | 37.2 | 44.7 | –
COc1cc([C@H]2c3[nH]c4ccccc4c3C[C@H]3C(=O)N4CCC[C@H]4C(=O)N23)cc(OC)c1O | >-4.03 | 89.1 | >-4 | 100 | 66.1 | 44.7 | 40.7 | 55 | 46.8 | 53.7 | 33.1 | 39.8 | –
COc1cc([C@@H]2c3[nH]c4ccccc4c3C[C@H]3C(=O)NCC(=O)N23)cc(OC)c1OC (relative stereo) | -4.26 | 4.37 | -4.04 | 2.29 | 5.5 | 13.8 | 7.59 | 6.76 | 6.31 | 5.89 | 3.72 | 5.89 | –
CC(C)=C[C@H]1c2[nH]c3ccccc3c2C[C@H]2C(=O)N3CCC[C@H]3C(=O)N21 (stereo in doubt) [DEMETHOXYFUMITREMORGIN C] | – | – | – | – | – | – | – | – | – | – | – | – | Log IC50 (Colon cell; colon cell): -4.02; Log IC50 ([2]; panel leukemia (carcinoma cell lines)): -4.16; Log IC50 (Prostate cell; prostate cell): > -4; Log IC50 (Renal cell; renal cell): > -4; Log IC50 [3]: -4.03; Log IC50 (Melanoma cell; melanoma cell): > -4; Log IC50 (Breast carcinoma cell; breast carcinoma cell): > -4; GI50 [4]: 95.5 µM; Log IC50 (CNS cell; cns cell): -4; Log IC50 (Ovarian carcinoma cell; ovarian carcinoma cell): > -4
CC(C)C[C@H]1c2[nH]c3ccccc3c2C[C@H]2C(=O)N3CCC[C@H]3C(=O)N21 | – | 67.6 | >-4 | 36.3 | 83.2 | 74.1 | 77.6 | 87.1 | 63.1 | 70.8 | 83.2 | 79.4 | –
O=C1[C@H](Cc2c[nH]c3ccccc23)N(Cc2ccccc2)C(=O)[C@@H]2CCCN12 | >-4 | > 100 | >-4 | 85.1 | > 100 | > 100 | > 100 | > 100 | > 100 | 97.7 | > 100 | > 100 | –
O=C1[C@@H]2Cc3c([nH]c4ccccc34)[C@@H](c3ccccc3)N2C(=O)[C@@H]2CCCN12 | >-4 | 45.7 | >-4 | 40.7 | 63.1 | 50.1 | 52.5 | 50.1 | 49 | 51.3 | 61.7 | 56.2 | –
COc1cc(CN2C(=O)[C@@H]3CCCN3C(=O)[C@@H]2Cc2c[nH]c3ccccc23)cc(OC)c1OC | -4.04 | 30.2 | -4.01 | 13.2 | 57.5 | 30.2 | 42.7 | 28.8 | 33.9 | 30.9 | 27.5 | 40.7 | –
CC(C)C[C@@H]1c2[nH]c3ccccc3c2C[C@H]2C(=O)N3CCC[C@H]3C(=O)N12 | >-4 | > 100 | >-4 | 77.6 | > 100 | 97.7 | 93.3 | > 100 | 87.1 | 93.3 | 85.1 | > 100 | –
